Activity and viability data for 13 compounds are collected here from ChEMBL document CHEMBL4038311, “An Ursolic Acid Derived Small Molecule Triggers Cancer Cell Death through Hyperstimulation of Macropinocytosis” (J Med Chem, 2017).

Activity calls are given as the source filed them. The calls are words filed in the database; no cut-off is given here.

For assay [1], the system named is HeLa. The assay is described as follows: Anticancer activity against human HeLa cells assessed as vacuole formation at 20 uM after 24 hrs by phase contrast microscopic analysis. Type of assay: functional, cell-based.
Assay [2] relates to SK-N-MC. The assay is described as follows: Anticancer activity against human SK-N-MC cells assessed as cell viability at 20 uM after 48 hrs by CCK8 assay relative to control. Type of assay: functional. The following applies: read-out: Activity. Summed up:
(§1)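 Cells (5000/well, pre-incubated overnight) exposed to 20 µM for 48 h. CCK-8 absorbance read at 450 nm. Viability given as percent of vehicle (DMSO) control, mean ± SD. Six parallel wells per condition, at least three independent repeats.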

The subject of assay [3] is HT-1080. The assay is described as follows: Anticancer activity against human HT1080 cells assessed as vacuole formation at 20 uM after 24 hrs by phase contrast microscopic analysis. The class given is functional, cell-based.
Assay [4] has as its system HepG2. The assay is described as follows: Anticancer activity against human HepG2 cells assessed as cell viability at 20 uM after 48 hrs by CCK8 assay relative to control. Type of assay: functional. The following applies: HepG2, 48 h, read-out: Activity. In a few lines:
as §1

In assay [5] the test system is SK-N-MC. The assay is described as follows: Anticancer activity against human SK-N-MC cells assessed as vacuole formation at 20 uM after 24 hrs by phase contrast microscopic analysis. The class given is functional, cell-based.
In assay [6] the test system is MCF7. The assay is described as follows: Anticancer activity against human MCF7 cells assessed as cell viability at 20 uM after 48 hrs by CCK8 assay relative to control. Type of assay: functional. Conditions: MCF7, 48 h, read-out: Activity. Summed up:
as §1

Assay [7] concerns HT-1080. The assay is described as follows: Anticancer activity against human HT1080 cells assessed as cell viability at 20 uM after 48 hrs by CCK8 assay relative to control. The class given is functional. Conditions: HT-1080, 48 h, read-out: Activity. In a few lines:
as §1

The test system of assay [8] is HeLa. The assay is described as follows: Anticancer activity against human HeLa cells assessed as cell viability at 20 uM after 48 hrs by CCK8 assay relative to control. Conditions: read-out: Activity. The class given is functional. Summed up: as §1
Assay [9] concerns MCF7. The assay is described as follows: Anticancer activity against human MCF7 cells assessed as vacuole formation at 20 uM after 24 hrs by phase contrast microscopic analysis. Type of assay: functional, cell-based.
In assay [10] the test system is HepG2. The assay is described as follows: Anticancer activity against human HepG2 cells assessed as vacuole formation at 20 uM after 24 hrs by phase contrast microscopic analysis. Type of assay: functional, cell-based.
In assay [11] the test system is HeLa. The assay is described as follows: Induction of apoptosis in human HeLa cells assessed as increase in cleaved PARP1 levels at 100 nM after 24 to 48 hrs by Western blot analysis. Type of assay: functional, cell-based.
Assay [12] concerns HeLa. The assay is described as follows: Induction of apoptosis in human HeLa cells assessed as increase in cleaved caspase-3 levels at 100 nM after 24 to 48 hrs by Western blot analysis. Type of assay: functional, cell-based.
Assay [13] deals with HeLa. The assay is described as follows: Anticancer activity against human HeLa cells assessed as decrease in cell viability at 100 nM preincubated cells with Z-VAD-FMK for 1 hr followed by compound addition measured after 48 hrs by CCK8 assay. The class given is functional, cell-based.

Take `C[C@H]1[C@H](C)CC[C@]2(C(=O)O)CC[C@]3(C)C(=CC[C@@H]4[C@@]5(C)Cc6cnn(-c7ccncc7)c6C(C)(C)[C@@H]5CC[C@]43C)[C@H]12`: the outcome in the assay on HeLa [1], in the assay with HT-1080 [3], in the assay with SK-N-MC [5], in the assay on MCF7 [9] and in the assay on HepG2 [10] was inactive. Besides, the viability at 20 µM in the assay with SK-N-MC [2] worked out at 79.9%; in the assay with HepG2 [4] it was 56.8%; with MCF7 [6], 39.7%; in the assay with HT-1080 [7], 30.9%; with HeLa [8] it was 54.2%.

On to `CCOC(=O)Cn1ncc2c1C(C)(C)[C@@H]1CC[C@]3(C)[C@H](CC=C4[C@@H]5[C@@H](C)[C@H](C)CC[C@]5(C(=O)O)CC[C@]43C)[C@@]1(C)C2`, for which the outcome with HeLa [1], with HT-1080 [3], in the assay with SK-N-MC [5], in the assay with MCF7 [9] and in the assay with HepG2 [10] was inactive. Besides, the viability at 20 µM with SK-N-MC [2] amounted to 66.6%; in the assay with HepG2 [4], 43.7%; in the assay on MCF7 [6] it was 28.9%; in the assay with HT-1080 [7] it was 55.2%; with HeLa [8], 44.2%.

Turning to `C[C@H]1[C@H](C)CC[C@]2(C(=O)O)CC[C@]3(C)C(=CC[C@@H]4[C@@]5(C)Cc6c(C(F)(F)F)nn(C)c6C(C)(C)[C@@H]5CC[C@]43C)[C@H]12`, the outcome in the assay on HeLa [1], with HT-1080 [3], in the assay with SK-N-MC [5], with MCF7 [9] and in the assay with HepG2 [10] was Active. Further, the viability at 20 µM with SK-N-MC [2] came to 67.4%; with HepG2 [4], 46%; in the assay on MCF7 [6], 47.6%; in the assay with HT-1080 [7], 35.8%; in the assay with HeLa [8], 44.9%.

As to `C[C@H]1[C@H](C)CC[C@]2(C(=O)O)CC[C@]3(C)C(=CC[C@@H]4[C@@]5(C)Cc6cnn(-c7cccc(F)c7)c6C(C)(C)[C@@H]5CC[C@]43C)[C@H]12`, the result in the assay with HeLa [1], in the assay on HT-1080 [3], in the assay with SK-N-MC [5], in the assay on MCF7 [9] and in the assay with HepG2 [10] was inactive. For the same compound, the viability at 20 µM in the assay on SK-N-MC [2] came to 24.6%; with HepG2 [4] it was 29.5%; with MCF7 [6], 46.6%; in the assay with HT-1080 [7], 33.5%; in the assay with HeLa [8] it was 33.3%.

In the case of `CC(=O)O[C@H]1C(=O)[C@@]2(C)[C@H]([C@H](OC(=O)c3ccccc3)[C@]3(O)C[C@H](OC(=O)[C@H](O)[C@@H](NC(=O)c4ccccc4)c4ccccc4)C(C)=C1C3(C)C)[C@]1(OC(C)=O)CO[C@@H]1C[C@@H]2O`, the result in the assay on HeLa [11] and in the assay on HeLa [12] was Active. Also, in the assay with HeLa [13], the outcome was inactive.

On to `C[C@H]1[C@H](C)CC[C@]2(C(=O)O)CC[C@]3(C)C(=CC[C@@H]4[C@@]5(C)Cc6cnn(C)c6C(C)(C)[C@@H]5CC[C@]43C)[C@H]12`, for which the outcome in the assay on HeLa [1], in the assay with HT-1080 [3], in the assay with SK-N-MC [5], in the assay on MCF7 [9] and with HepG2 [10] was Active. The viability at 20 µM with SK-N-MC [2] amounted to 67.4%; in the assay on HepG2 [4], 46%; with MCF7 [6], 47.6%; in the assay with HT-1080 [7] it was 35.8%; in the assay on HeLa [8], 44.9%.

With `C[C@H]1[C@H](C)CC[C@]2(C(=O)O)CC[C@]3(C)C(=CC[C@@H]4[C@@]5(C)CC[C@H](O)C(C)(C)[C@@H]5CC[C@]43C)[C@H]12` [URSOLIC ACID], the outcome with HeLa [1], with HT-1080 [3], in the assay with SK-N-MC [5], with MCF7 [9] and in the assay on HepG2 [10] was inactive. Further, the viability at 20 µM in the assay with SK-N-MC [2] amounted to 67.2%; with HepG2 [4], 34.1%; with MCF7 [6], 57.6%; in the assay with HT-1080 [7], 39.4%; with HeLa [8], 43.3%.

Take `C[C@H]1[C@H](C)CC[C@]2(C(=O)O)CC[C@]3(C)C(=CC[C@@H]4[C@@]5(C)Cc6cnn(CCO)c6C(C)(C)[C@@H]5CC[C@]43C)[C@H]12`: the result with HeLa [1], in the assay with HT-1080 [3], in the assay on SK-N-MC [5], in the assay with MCF7 [9] and in the assay on HepG2 [10] was inactive. Also, the viability at 20 µM in the assay with SK-N-MC [2] is 63.3%; in the assay with HepG2 [4], 57%; in the assay with MCF7 [6], 40.5%; in the assay with HT-1080 [7], 39%; with HeLa [8] it was 47%.

As to `C[C@H]1[C@H](C)CC[C@]2(C(=O)O)CC[C@]3(C)C(=CC[C@@H]4[C@@]5(C)Cc6cnn(-c7ccc(F)cc7)c6C(C)(C)[C@@H]5CC[C@]43C)[C@H]12`, the outcome in the assay with HeLa [1], in the assay on HT-1080 [3], in the assay on SK-N-MC [5], in the assay on MCF7 [9] and in the assay on HepG2 [10] was Active. Moreover, the viability at 20 µM was 39.4% in the assay on SK-N-MC [2]; 58.6% with HepG2 [4]; 34.3% in the assay with MCF7 [6]; 27.3% in the assay with HT-1080 [7]; 24.4% in the assay on HeLa [8].

As to `C[C@H]1[C@H](C)CC[C@]2(C(=O)O)CC[C@]3(C)C(=CC[C@@H]4[C@@]5(C)Cc6cnn(CC7CC7)c6C(C)(C)[C@@H]5CC[C@]43C)[C@H]12`, the result in the assay on HeLa [1], with HT-1080 [3], with SK-N-MC [5], in the assay on MCF7 [9] and in the assay on HepG2 [10] was inactive. Also, the viability at 20 µM in the assay on SK-N-MC [2] turned out to be 33.9%; in the assay on HepG2 [4] it was 33.9%; with MCF7 [6] it was 33.4%; in the assay with HT-1080 [7], 23.5%; with HeLa [8], 19.9%.

Turning to `C[C@H]1[C@H](C)CC[C@]2(C(=O)O)CC[C@]3(C)C(=CC[C@@H]4[C@@]5(C)Cc6cnn(C7CCCC7)c6C(C)(C)[C@@H]5CC[C@]43C)[C@H]12`, the result in the assay with HeLa [1], in the assay on HT-1080 [3], in the assay on SK-N-MC [5], in the assay on MCF7 [9] and in the assay with HepG2 [10] was Active. For the same compound, the viability at 20 µM in the assay with SK-N-MC [2] worked out at 31.4%; in the assay on HepG2 [4] it was 44.6%; with MCF7 [6] it was 36.2%; with HT-1080 [7] it was 27.9%; in the assay on HeLa [8], 30.8%.

In the case of `C[C@H]1[C@H](C)CC[C@]2(C(=O)O)CC[C@]3(C)C(=CC[C@@H]4[C@@]5(C)Cc6cnn(-c7ccccc7)c6C(C)(C)[C@@H]5CC[C@]43C)[C@H]12`, the outcome with HeLa [1], with HT-1080 [3], in the assay on SK-N-MC [5], with MCF7 [9] and in the assay with HepG2 [10] was inactive. The viability at 20 µM was found to be 57.4% in the assay on SK-N-MC [2]; 60.1% in the assay on HepG2 [4]; 46.5% in the assay on MCF7 [6]; 38.7% in the assay on HT-1080 [7]; 40.9% in the assay on HeLa [8].

Take `C[C@H]1[C@H](C)CC[C@]2(C(=O)O)CC[C@]3(C)C(=CC[C@@H]4[C@@]5(C)Cc6cnn(-c7cccc(C#N)c7)c6C(C)(C)[C@@H]5CC[C@]43C)[C@H]12`: the result in the assay with HeLa [1], in the assay on HT-1080 [3], in the assay on SK-N-MC [5], with MCF7 [9] and in the assay with HepG2 [10] was Active. Moreover, the viability at 20 µM with SK-N-MC [2] was determined as 31%; in the assay on HepG2 [4], 29.3%; with MCF7 [6], 28.1%; in the assay on HT-1080 [7], 37.5%; with HeLa [8] it was 37.3%.
